Laboratory results from paper PMC6811854 (ACS Omega, 2019).

Columns and labels:
Neuro2A cells [1] = assay: Neurite outgrowth assay; assay type: cell-based, mouse; details: for optimum neuritogenic concentration: average neurite length; for neurite outgrowth promotion compared to no inhibitor (vehicle): differentiated Neuro2A cells, 48 h post-treatment, 10, 1, 0.1, 0.01 μM
[2] = BBB crossing: TLC detection in Zebrafish brain extract; assay type: in vivo; details: 25 mg/kg, intraperitoneal injection
Outline: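 Adult zebrafish were dosed with 25 mg/kg test compound or DMSO vehicle. Fish were anaesthetised on ice, and the whole brain was removed and freeze-dried in liquid nitrogen. Brains were ground in HPLC-grade ethyl acetate, sonicated, centrifuged (10 000 rpm, 20 min) and left 20 min to separate the extract. Compound in the extract was detected by TLC.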

Neuro2A cells [3] = assay: Cell viability assay; assay type: cell-based, mouse; details: 10 μM, 72 h, MTT assay
Outline: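 Neuro2A cells were kept in DMEM/10% FBS with supplements at 37 °C, 5% CO2, and seeded at 10 000 cells/cm2. After 24 h they were differentiated in 1% FBS and exposed to compounds (10, 1.0, 0.1 μM) for 72 h. MTT was added for 2 h at 37 °C, formazan was dissolved in DMSO and absorbance read at 562 nm. Viability is given relative to vehicle.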

Neuro2A cells [4] = assay: Immunoblot of acetylated H3, H4 and tubulin in Neuro2A cells; assay type: cell-based, mouse; details: 1 μM, compared to vehicle
Outline: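 Neuro2A cells were exposed to compound or vehicle and harvested in Laemmli buffer; protein was assayed by amido black. Equal protein went on 12% SDS-PAGE, then PVDF transfer. Primaries ran overnight at 4 °C and secondaries 2 h at room temperature, with chemiluminescent detection. Acetylated H3, H4 and tubulin were quantified and compared with vehicle by Student's t-test.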

[5] = test system: HDAC8 (class I), HDAC4 (class IIa), HDAC6 (class IIb); assay: HDACi selectivity assay; assay type: biochemical, Human; details: enzymes immunoprecipitated from HeLA cells; 10, 1, 0.1, 0.01, 0.001 μM
Zebrafish = assay: Social interaction test in chronic unpredictable stress; assay type: in vivo, Zebrafish (Danio rerio); details: intraperitoneal
Outline: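 Adult zebrafish were held at 28 ± 2 °C on a 14/10 h light/dark cycle. They then had 7 days of chronic unpredictable stress, two varied stressors daily (restraint, 33/23 °C, isolation, crowding, predator, chasing, alarm pheromone, etc.). Test compound was given at 10, 25 or 50 mg/kg, with fluoxetine 15 mg/kg as reference. Each fish then spent 120 s with an unfamiliar pink zebrafish target. Video was scored manually for latency, interaction time and freezing; n = 15.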

[6] = compound 5 at 50 mg dose, vs vehicle-treated group

SMILES | neurite growth activity and viability above the optimum neuritogenic concentration (Neuro2A cells [1]; Neuro2A cells) | optimum neuritogenic concentration (Neuro2A cells [1]; Neuro2A cells) | neurite outgrowth promotion compared to no inhibitor (vehicle) (Neuro2A cells [1]) | also measured
O=C(CCCCCc1ccc2c(c1)c1ccccc1n2Cc1ccccc1)NO [Compound 4, 6-(9-Benzyl-9H-carbazol-3-yl)-N-hydroxyhexanamide] | reduced neurite growth activity and viability | 0.1 µM | significantly more neurite outgrowth promotion | 
O=C(CCCCCCCc1ccc2[nH]c3ccccc3c2c1)NO [Compound 5, 8-(9H-Carbazol-3-yl)-N-hydroxyoctanamide] | reduced neurite growth activity and viability | 1 µM | significantly more neurite outgrowth promotion | neurite outgrowth compared to vorinostat and tubastatin-A (Neuro2A cells [1]; Neuro2A cells, at optimum neuritogenic concentrations): remarkably more neurite outgrowth; crossing of the blood-brain barrier (detection in brain extract by TLC) [2]: crossing the BBB; cell viability (cytotoxicity) (Neuro2A cells [3]): does not show any observable toxicity; acetylated H3 (Neuro2A cells [4]): significant increase; acetylated H4 (Neuro2A cells [4]): significant increase; acetylated tubulin (Neuro2A cells [4]): significant increase; HDAC class selectivity [5]: selectivity for class II (class IIa-HDAC4 and class IIb- HDAC6) over class I (HDAC8); latency to social interaction (Zebrafish; [6]): not at 50 mg dose; total time spent in interaction zone (Zebrafish; [6]): not at 50 mg dose
O=C(CCCCC(=NO)c1ccc2c(c1)c1ccccc1n2Cc1ccccc1)NO [Compound 6, 6-(9-Benzyl-9H-carbazol-3-yl)-N-hydroxy-6-(hydroxyimino)hexanamide] | reduced neurite growth activity and viability | 0.01 µM | significantly more neurite outgrowth promotion | 
O=C(CCCCCCC(=NO)c1ccc2c(c1)c1ccccc1n2Cc1ccccc1)NO [Compound 7, 8-(9-Benzyl-9H-carbazol-3-yl)-N-hydroxy-8-(hydroxyimino)octanamide] | reduced neurite growth activity and viability | 0.1 µM | significantly more neurite outgrowth promotion | 
O=C(CCCCc1ccc2c(c1)c1ccccc1n2CC(=O)NO)NO [Compound 8, N-hydroxy-5-(9-(2-(hydroxyamino)-2-oxoethyl)-9H-carbazol-3-yl)pentanamide] | reduced neurite growth activity and viability | 0.1 µM | significantly more neurite outgrowth promotion | 
O=C(CCCC(=NO)n1c2ccccc2c2ccccc21)NO [Compound 10, 5-(9H-Carbazol-9-yl)-N-hydroxy-5-(hydroxyimino)pentanamide] | reduced neurite growth activity and viability | 0.1 µM | significantly more neurite outgrowth promotion | 
O=C(CCCCC(=NO)n1c2ccccc2c2ccccc21)NO [Compound 11, 6-(9H-Carbazol-9-yl)-N-hydroxy-6-(hydroxyimino)hexanamide] | reduced neurite growth activity and viability | 0.1 µM | significantly more neurite outgrowth promotion | 
CNCCC(Oc1ccc(C(F)(F)F)cc1)c1ccccc1 (stereo not drawn) [fluoxetine, reference compound] |  |  |  | freezing duration (social interaction test) (Zebrafish; compound 5 (10, 25, 50 mg/kg tested), fluoxetine 15 mg/kg): trend of decreased freezing duration
CN1CCc2c(c3ccccc3n2Cc2ccc(C(=O)NO)cc2)C1 [tubastatin-A, reference compound] | reduced neurite growth activity and viability | 10 µM | significantly more neurite outgrowth promotion | 
O=C(CCCCCCC(=O)Nc1ccccc1)NO [vorinostat, suberoylanilide hydroxamic acid, reference compound] | reduced neurite growth activity and viability | 1 µM |  | 
